Test results reported in ChEMBL document CHEMBL1649163, “Surfactants, aromatic and isoprenoid compounds, and fatty acid biosynthesis inhibitors suppress Staphylococcus aureus production of toxic shock syndrome toxin 1” (2009).

What was measured:
Type in all cases: functional
Staphylococcus aureus [1] = tested on: Staphylococcus aureus
Staphylococcus aureus [2] = tested on: Staphylococcus aureus; remark: listed apart in the source
Staphylococcus aureus [3] = assay: Effect on growth in Staphylococcus aureus MN8 at 0.10 % after 24 hrs (reference value: 100%)
In short: (§1)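 Test-tube growth assay: 10 ml growth medium (brain heart infusion with 10% fetal bovine serum, MgCl2, L-glutamine) inoculated to 5 × 10^6 CFU/ml from a 24 h 37°C preculture. Compound diluted in medium, or dissolved in methanol with methanol-matched controls. After 24 h at 37°C with 5% CO2, OD600 and viable counts read. Growth given as % of CFU/ml of untreated controls in the same experiment.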

Staphylococcus aureus [4] = assay: Effect on growth in Staphylococcus aureus MN8 at 0.50 % after 24 hrs (reference value: 100%)
In short: as §1

Staphylococcus aureus [5] = assay: microbe, parasite or virus in culture; conditions: 24 h
Staphylococcus aureus [6] = assay: Effect on growth in Staphylococcus aureus MN8 at 10.7 mM after 24 hrs (reference value: 100%)
In short: as §1

Staphylococcus aureus [7] = assay: microbe, parasite or virus in culture; conditions: 24 h; remark: listed apart in the source
Staphylococcus aureus [8] = assay: Effect on growth in Staphylococcus aureus MN8 at 0.75 mM after 24 hrs (reference value: 100%)
In short: as §1

Staphylococcus aureus [9] = assay: Effect on growth in Staphylococcus aureus MN8 at 3.75 mM after 24 hrs (reference value: 100%)
In short: as §1

Staphylococcus aureus [10] = assay: Effect on growth in Staphylococcus aureus MN8 at 75.00 mM after 24 hrs (reference value: 100%)
In short: as §1

Staphylococcus aureus [11] = assay: microbe, parasite or virus in culture; conditions: 24 h; remark: listed apart in the source
Staphylococcus aureus [12] = assay: microbe, parasite or virus in culture; conditions: 24 h; remark: listed apart in the source
Staphylococcus aureus [13] = assay: Effect on growth in Staphylococcus aureus MN8 at 0.67 mM after 24 hrs (reference value: 100%)
In short: as §1

Staphylococcus aureus [14] = assay: microbe, parasite or virus in culture; conditions: 26 h
Staphylococcus aureus [15] = assay: microbe, parasite or virus in culture; conditions: 24 h; remark: listed apart in the source
Staphylococcus aureus [16] = assay: microbe, parasite or virus in culture; conditions: 32 h
Staphylococcus aureus [17] = assay: microbe, parasite or virus in culture; conditions: 32 h; remark: listed apart in the source
Staphylococcus aureus [18] = assay: microbe, parasite or virus in culture; conditions: 32 h; remark: listed apart in the source
Staphylococcus aureus [19] = assay: microbe, parasite or virus in culture; conditions: 26 h; remark: listed apart in the source
Staphylococcus aureus [20] = assay: microbe, parasite or virus in culture; conditions: 28 h
Staphylococcus aureus [21] = assay: Effect on growth in Staphylococcus aureus MN8 at 9.8 mM after 24 hrs (reference value: 100%)
In short: as §1

Staphylococcus aureus [22] = assay: microbe, parasite or virus in culture; conditions: 24 h; remark: listed apart in the source
Staphylococcus aureus [23] = assay: Effect on growth in Staphylococcus aureus MN8 at 5.00 mM after 24 hrs (reference value: 100%)
In short: as §1

Staphylococcus aureus [24] = assay: microbe, parasite or virus in culture; conditions: 24 h; remark: listed apart in the source
Staphylococcus aureus [25] = assay: Effect on growth in Staphylococcus aureus MN8 at 2.50 mM after 24 hrs (reference value: 100%)
In short: as §1

Staphylococcus aureus [26] = assay: microbe, parasite or virus in culture; conditions: 24 h; remark: listed apart in the source
Staphylococcus aureus [27] = assay: microbe, parasite or virus in culture; conditions: 24 h; remark: listed apart in the source
Staphylococcus aureus [28] = assay: Effect on growth in Staphylococcus aureus MN8 at 10.00 mM after 24 hrs (reference value: 100%)
In short: as §1

Compound: O=C(O)c1cc(O)c(O)c(O)c1 [GALLIC ACID]
- inhibition (INH) (Staphylococcus aureus [1]): 8.7%
- inhibition (INH) (Staphylococcus aureus [2]): 41.4%
- Activity (Staphylococcus aureus [3]): 45%
- Activity (Staphylococcus aureus [4]): 2.6%

Compound: CCCCCCCCCCCC(=O)OCC(O)CO (racemic) [GLYCEROL MONOLAURATE]
- inhibition at 10700 µM (Staphylococcus aureus [5]): 5.2%
- Activity (Staphylococcus aureus [6]): 36.3%

Compound: CC(=O)/C=C/C1=C(C)CCCC1(C)C [BETA-IONONE]
- inhibition at 750 µM (Staphylococcus aureus [7]): 10%
- Activity (Staphylococcus aureus [8]): 27.1%
- Activity (Staphylococcus aureus [9]): 1%

Compound: C=CC(=C)CCC=C(C)C [MYRCENE]
- inhibition at 750 µM (Staphylococcus aureus [7]): 60.3%
- Activity (Staphylococcus aureus [8]): 110.8%
- Activity (Staphylococcus aureus [10]): 76.5%
- inhibition at 75000 µM (Staphylococcus aureus [11]): 75.2%

Compound: COc1cc(C(=O)O)ccc1O [VANILLIC ACID]
- inhibition (INH) (Staphylococcus aureus [2]): 38.5%
- Activity (Staphylococcus aureus [3]): 24.5%

Compound: Cc1ccc(C(C)C)c(O)c1 [THYMOL]
- inhibition at 670 µM (Staphylococcus aureus [12]): 37.4%
- Activity (Staphylococcus aureus [13]): 99%

Compound: CCCCCCCCCCCCOCCOCCOCCOCCO [LAURETH 4]
- inhibition at 20000 µM (Staphylococcus aureus [14]): 1.5%
- inhibition at 10000 µM (Staphylococcus aureus [15]): 0.2%
- inhibition at 2000 µM (Staphylococcus aureus [16]): 0.1%
- inhibition at 10000 µM (Staphylococcus aureus [17]): 0%
- inhibition at 20000 µM (Staphylococcus aureus [18]): 0%
- inhibition at 2000 µM (Staphylococcus aureus [19]): 1.7%
- inhibition at 10000 µM (Staphylococcus aureus [20]): 2.9%

Compound: OCc1ccccc1 [BENZYL ALCOHOL]
- inhibition (INH) (Staphylococcus aureus [1]): 13.8%
- inhibition (INH) (Staphylococcus aureus [2]): 43.5%
- Activity (Staphylococcus aureus [3]): 49.7%
- Activity (Staphylococcus aureus [4]): 8.9%

Compound: CC(=O)Nc1ccc(O)cc1 [ACETAMINOPHEN]
- inhibition (INH) (Staphylococcus aureus [1]): 10.8%
- inhibition (INH) (Staphylococcus aureus [2]): 56.3%
- Activity (Staphylococcus aureus [3]): 44.2%
- Activity (Staphylococcus aureus [4]): 13.2%

Compound: CC(C)=CCC/C(C)=C/CO [GERANIOL]
- inhibition at 750 µM (Staphylococcus aureus [7]): 0.7%
- Activity (Staphylococcus aureus [8]): 19.3%
- Activity (Staphylococcus aureus [9]): 3.9%

Compound: CCCCCCCCCCCCOCCOCCOCCOC(=O)CC(C(=O)[O-])S(=O)(=O)[O-].[Na+].[Na+] (stereo not drawn) [DISODIUM LAURETH SULFOSUCCCINATE]
- Activity (Staphylococcus aureus [21]): 10.3%
- inhibition at 9800 µM (Staphylococcus aureus [22]): 0.6%

Compound: OCCOc1ccccc1 [PHENOXYETHANOL]
- inhibition (INH) (Staphylococcus aureus [1]): 25.1%
- inhibition (INH) (Staphylococcus aureus [2]): 42.3%
- Activity (Staphylococcus aureus [3]): 54.3%
- Activity (Staphylococcus aureus [4]): 32.3%

Compound: CCCCCCCCCCCCCCOCCOCCOCCOC(=O)CCCCCCCCCCCCC
- Activity (Staphylococcus aureus [23]): 108%
- inhibition at 5000 µM (Staphylococcus aureus [24]): 47.4%
- Activity (Staphylococcus aureus [25]): 106.6%
- inhibition at 2500 µM (Staphylococcus aureus [26]): 64.9%
- inhibition at 10000 µM (Staphylococcus aureus [27]): 22.2%
- Activity (Staphylococcus aureus [28]): 143.3%

Compound: NC(=O)c1ccccc1O [SALICYLAMIDE]
- inhibition (INH) (Staphylococcus aureus [1]): 11.3%
- inhibition (INH) (Staphylococcus aureus [2]): 49.2%
- Activity (Staphylococcus aureus [3]): 61.5%
- Activity (Staphylococcus aureus [4]): 14.5%

Compound: CCCCCCCCCCCC1=NCC[N+]1(CCOCC(=O)[O-])CC(=O)[O-].[Na+].[Na+].[OH-] (stereo not drawn) [DISODIUM LAUROAMPHODIACETATE]
- inhibition at 10700 µM (Staphylococcus aureus [5]): 1%
- Activity (Staphylococcus aureus [6]): 11.3%
